Measured values from different studies.
Protocols differ between the studies behind these lines.
Cell line: A549
Read-out: cell growth or viability

| Compound | assay | setting | measurement | value |
| --- | --- | --- | --- | --- |
| N#CSCc1cc(=O)oc2cc(O)ccc12 | SRB | – | GI50 | 5.8 µM |
| COc1ccc(NC(=O)NCc2cn(Cc3ccc(Br)cc3)nn2)cc1 | CCK-8 | 50 µM, 72 h | viability | 96.4% |
| CCCCC(=O)Nc1ccc(-c2ccc3ncn(CC4CCC4)c(=O)c3c2)cn1 | CCK-8 | 72 h | IC50 | 0.32 µM |
| O=C(Nc1ccc(Cl)cc1)Nc1cccc(-c2cn(Cc3ccc(Cl)cc3)nn2)c1 | CCK-8 | 20 µM, 72 h | viability | 121% |
| NCCCC(=O)Nc1ccccc1/N=c1\cc(-c2ccc3c(c2)OCO3)oc2ccccc12 | CCK-8 | 1 µM | inhibition | -0.2% |
| COc1ccc(NC(=O)Nc2ccc(-c3cn(Cc4ccc(Cl)cc4)nn3)cc2)cc1 | CCK-8 | 20 µM, 72 h | viability | 102% |
| CCC(=O)NCc1ccc(-c2cnc(C3CN(C(=O)c4ccc(NC(=O)[C@@H]5CC(C)(C)CN5)s4)C3)s2)c2ccccc12 | – | 14 days | GI50 | 0.46 µM |
| COc1ccc(NC(=O)NCc2cn(Cc3ccc(Cl)cc3)nn2)cc1 | CCK-8 | 50 µM, 72 h | viability | 80.9% |
| CCCCCCCCCCCCCCCCCCOc1ccccc1CC(=O)OCCC[N+](C)(C)C | SRB | 10 µM | inhibition | 45.8% |
| O=C(NCc1cn(Cc2ccc(Cl)cc2)nn1)Nc1ccc(Cl)cc1 | CCK-8 | 50 µM, 72 h | viability | 67.6% |
| COc1cccc2c1C(=O)c1c(O)c3c(c(O)c1C2=O)C[C@@](O)(C(=O)CO)C[C@@H]3O[C@H]1C[C@H](N)[C@H](O)[C@H](C)O1 | MTT | 72 h | IC50 | 0.52 µM |
| COc1ccc(NC(=O)NCc2cn(Cc3ccc(C)cc3)nn2)cc1 | CCK-8 | 50 µM, 72 h | viability | 71.5% |
| COc1ccc2/c(=N/c3ccccc3NC(=O)[C@@H](N)CO)cc(-c3ccc4c(c3)OCCO4)oc2c1 | CCK-8 | 1 µM | inhibition | 1.6% |
| CCCCC(=O)Nc1ccc(-c2ccc3ncn(CCC)c(=O)c3c2)cc1 | CCK-8 | 72 h | IC50 | > 10 µM |
| COc1ccc(NC(=O)Nc2ccc(-c3cn(Cc4ccc(Br)cc4)nn3)cc2)cc1 | CCK-8 | 50 µM, 72 h | viability | 101% |
| CCCn1cnc2ccc(-c3ccc(NC(=O)CNCC)nc3)cc2c1=O | CCK-8 | 72 h | IC50 | 3.42 µM |
| O=C(Nc1ccc(Cl)cc1)Nc1ccc(-c2cn(Cc3ccc(Cl)cc3)nn2)cc1 | CCK-8 | 50 µM, 72 h | viability | 79.6% |
| O=C(Nc1nc2cc(-c3ccc4ncn(Cc5ccccc5)c(=O)c4c3)ccc2s1)c1ccccc1 | MTT | 72 h | IC50 | > 20 µM |
| COc1ccc(NC(=O)Nc2cccc(-c3cn(Cc4ccc(C)cc4)nn3)c2)cc1 | CCK-8 | 50 µM, 72 h | viability | 190% |
| CCCCCC(=O)Nc1ccc(-c2ccc3ncn(CC4CC4)c(=O)c3c2)cn1 | CCK-8 | 72 h | IC50 | 0.25 µM |

| Compound | assay | setting | measurement | value |
| --- | --- | --- | --- | --- |
| Cc1ccccc1Cn1cc(-c2cccc(NC(=O)Nc3ccc(F)cc3)c2)nn1 | CCK-8 | 20 µM, 72 h | viability | 114% |
| CCCn1cnc2ccc(-c3ccc(NC(=O)CNC(C)C)nc3)cc2c1=O | CCK-8 | 72 h | IC50 | > 10 µM |
| Nc1ccccc1/N=c1\cc(-c2ccc3c(c2)OCO3)oc2ccccc12 | CCK-8 | 1 µM | inhibition | 11.1% |
| O=C(Nc1ccc(Cl)cc1)Nc1ccc(-c2cn(Cc3cccc(Cl)c3)nn2)cc1 | CCK-8 | 20 µM, 72 h | viability | 64.6% |
| CCCCCCCCCCCCCCCCCCOCC(COP(=O)([O-])OCC[N+](C)(C)C)OC (stereo not shown) | SRB | 10 µM | inhibition | 2.5% |
| NCC(=O)Nc1ccccc1/N=c1\cc(-c2ccc3c(c2)OCCO3)oc2cc(F)ccc12 | CCK-8 | 1 µM | inhibition | -1.67% |
| CCCCn1cnc2ccc(-c3ccc(NC(=O)C4CCCCC4)nc3)cc2c1=O | CCK-8 | 72 h | IC50 | 1.28 µM |
| O=C(Nc1cccc(-c2cn(Cc3ccc(Br)cc3)nn2)c1)Nc1ccccc1Br | CCK-8 | 20 µM, 72 h | viability | 130% |
| O=c1[nH]cc(F)c(=O)[nH]1 | MTT | 48 h | IC50 | 42.5 µM |
| NCC(=O)Nc1ccccc1/N=c1\cc(-c2ccc3c(c2)OCO3)oc2ccccc12 | CCK-8 | 1 µM | inhibition | -5.88% |
| CCCCn1cnc2ccc(-c3ccc(NC(=O)NCCC)nc3)cc2c1=O | CCK-8 | 72 h | IC50 | > 10 µM |
| O=C(NCc1cn(Cc2ccc(Br)cc2)nn1)Nc1ccccc1Br | CCK-8 | 20 µM, 72 h | viability | 88.8% |
| CCCCCCCCCCCCCCCCCCOc1ccc(CC(=O)OCCC[N+](C)(C)C)cc1 | SRB | 10 µM | inhibition | 21.9% |
| CCCCC(=O)Nc1ccc(-c2cnc3ncn(CCC)c(=O)c3c2)cn1 | CCK-8 | 72 h | IC50 | > 10 µM |
| NCC(=O)Nc1ccccc1/N=c1\cc(-c2ccc3c(c2)OCO3)oc2c([N+](=O)[O-])cccc12 | CCK-8 | 1 µM | inhibition | -2.29% |
| O=C(Nc1ccc(-c2cn(Cc3ccc(Br)cc3)nn2)cc1)Nc1ccccc1Br | CCK-8 | 20 µM, 72 h | viability | 77.3% |
| NCCC(=O)Nc1ccccc1/N=c1\cc(-c2ccc3nc(N)oc3c2)oc2ccc(O)cc12 | CCK-8 | 1 µM | inhibition | 13.9% |
| CCCCCCCCCCCCCCCCCCOc1cccc(CC(=O)OCC[N+](CC)(CC)CC)c1 | SRB | 10 µM | inhibition | 40% |
| O=C(Nc1ccccc1/N=c1\cc(-c2ccc3c(c2)OCO3)oc2ccccc12)N1CCOCC1 | CCK-8 | 1 µM | inhibition | 13.8% |
| COc1ccc(NC(=O)Nc2ccc(-c3cn(Cc4cccc(Cl)c4)nn3)cc2)cc1 | CCK-8 | 20 µM, 72 h | viability | 102% |
